Test results published in ChEMBL document CHEMBL4138245, “Design and synthesis of novel quinacrine-[1,3]-thiazinan-4-one hybrids for their anti-breast cancer activity” (Eur J Med Chem, 2018).
Active and inactive are the calls of the source. The rule behind the calls is not given here.

Legend:
MDA-MB-468 = test: Antiproliferative activity against human MDA-MB-468 cells after 48 hrs by SRB assay; assay type: functional, cell-based; details: MDA-MB-468, 48 h
Procedure, shortened: (§1)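 SRB assay: 5,000-10,000 cells/well plated, 24 h at 37 °C/5% CO2 before drug; seven concentrations from 100 μM down (two- to ten-fold serial dilutions, DMSO ≤0.1% final) for 48 h; TCA fixation (10% final, 60 min, 4 °C), 0.4% SRB in 1% acetic acid, solubilized in 10 mM Tris base, absorbance 515-564 nm; growth = (Ti−Tz)/(C−Tz)×100; IC50 from sigmoidal variable-slope fit; triplicates, ≥2 independent experiments.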

MDA-MB-231 = test: Antiproliferative activity against human MDA-MB-231 cells after 48 hrs by SRB assay; assay type: functional, cell-based; details: MDA-MB-231, 48 h; procedure, shortened: as §1
MCF7 [1] = test: Antiproliferative activity against human MCF7 cells after 48 hrs by SRB assay; assay type: functional, cell-based; details: MCF7, 48 h; procedure, shortened: as §1
184B5 = test: Antiproliferative activity against human 184B5 cells after 48 hrs by SRB assay; assay type: cell-based; details: 184B5, 48 h; procedure, shortened: as §1
MCF7 [2] = test: Anticlonogenic activity against human MCF7 cells at 0.39 to 1.5 uM after 12 hrs by crystal violet staining based assay; assay type: functional, cell-based
Procedure, shortened: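 Clonogenic assay: 1000 cells/well seeded, treated after overnight attachment for 12 h, then medium replaced and cells grown until control colonies were large enough; colonies stained with crystal violet.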

COc1ccc2nc3cc(Cl)ccc3c(NCCCN3C(=O)CCSC3c3ccc(F)cc3)c2c1 (configuration not stated)
IC50 (MDA-MB-468): 4.58 µM
IC50 (MDA-MB-231): 5.36 µM
IC50 (MCF7 [1]): 4.97 µM
IC50 (184B5): 28.2 µM

COc1ccc2nc3cc(Cl)ccc3c(NCCCN3C(=O)CCSC3c3ccc(N(C)C)cc3)c2c1 (configuration not stated)
IC50 (MDA-MB-468): 3.56 µM
IC50 (MDA-MB-231): 2.63 µM
IC50 (MCF7 [1]): 3.09 µM
IC50 (184B5): 13.2 µM

COc1ccc2nc3cc(Cl)ccc3c(NCCCN3C(=O)CCSC3c3ccco3)c2c1 (configuration not stated)
IC50 (MDA-MB-468): 3.67 µM
IC50 (MDA-MB-231): 3.46 µM
IC50 (MCF7 [1]): 3.57 µM
IC50 (184B5): 3.6 µM

COc1ccc2nc3cc(Cl)ccc3c(NCCCN3C(=O)CCSC3c3c(F)cccc3F)c2c1 (configuration not stated)
IC50 (MDA-MB-468): 3.2 µM
IC50 (MDA-MB-231): 4.41 µM
IC50 (MCF7 [1]): 3.81 µM
IC50 (184B5): 29.3 µM

COc1ccc2nc3cc(Cl)ccc3c(NCCCN3C(=O)CCSC3c3ccc[nH]3)c2c1 (configuration not stated)
IC50 (MDA-MB-468): 4.87 µM
IC50 (MDA-MB-231): 4.56 µM
IC50 (MCF7 [1]): 1.66 µM
IC50 (184B5): 12.9 µM

COc1ccc2nc3cc(Cl)ccc3c(NCCCN3C(=O)CCSC3c3ccc(Br)cc3)c2c1 (configuration not stated)
IC50 (MDA-MB-468): 25.5 µM
IC50 (MDA-MB-231): 37.1 µM
IC50 (MCF7 [1]): 31.3 µM
IC50 (184B5): 35.8 µM

COc1ccc2nc3cc(Cl)ccc3c(NCCCN3C(=O)CCSC3c3ccncc3)c2c1 (configuration not stated)
IC50 (MDA-MB-468): 21.6 µM
IC50 (MDA-MB-231): 10.8 µM
IC50 (MCF7 [1]): 16.2 µM
IC50 (184B5): 14.6 µM

CCN(CC)CCCC(C)Nc1ccnc2cc(Cl)ccc12 (configuration not stated) [CHLOROQUINE PHOSPHATE]
IC50 (MDA-MB-468): 28.6 µM
IC50 (MDA-MB-231): 22.5 µM
IC50 (MCF7 [1]): 38.4 µM
IC50 (184B5): 76.1 µM

COc1ccc2nc3cc(Cl)ccc3c(NCCCN3C(=O)CCSC3c3ccnc4ccccc34)c2c1 (configuration not stated)
IC50 (MDA-MB-468): 10.4 µM
IC50 (MDA-MB-231): 7.48 µM
IC50 (MCF7 [1]): 8.94 µM
IC50 (184B5): 27.1 µM

COc1ccc2nc3cc(Cl)ccc3c(NCCCN3C(=O)CCSC3c3ccccc3[N+](=O)[O-])c2c1 (configuration not stated)
IC50 (MDA-MB-468): 1.21 µM
IC50 (MDA-MB-231): 0.77 µM
IC50 (MCF7 [1]): 0.99 µM
IC50 (184B5): 1.83 µM

COc1ccc2nc3cc(Cl)ccc3c(NCCCN3C(=O)CCSC3c3ccc(N(c4ccccc4)c4ccccc4)cc3)c2c1 (configuration not stated)
IC50 (MDA-MB-468): 1.68 µM
IC50 (MDA-MB-231): 3.32 µM
IC50 (MCF7 [1]): 1.85 µM
IC50 (184B5): 3.11 µM

COc1ccc2nc3cc(Cl)ccc3c(NCCCN3C(=O)CCSC3c3ccc(Cl)cc3)c2c1 (configuration not stated)
IC50 (MDA-MB-468): 4.43 µM
IC50 (MDA-MB-231): 3.53 µM
IC50 (MCF7 [1]): 3.4 µM
IC50 (184B5): 5.02 µM

COc1ccc2nc3cc(Cl)ccc3c(NCCCN3C(=O)CCSC3c3ccc(C)cc3)c2c1 (configuration not stated)
IC50 (MDA-MB-468): 6.97 µM
IC50 (MDA-MB-231): 4.87 µM
IC50 (MCF7 [1]): 5.52 µM
IC50 (184B5): 5.66 µM

CCN(CC)CCCC(C)Nc1c2ccc(Cl)cc2nc2ccc(OC)cc12 (configuration not stated) [QUINACRINE]
Activity (MCF7 [2]): Active
IC50 (MDA-MB-468): 3.96 µM
IC50 (MDA-MB-231): 3.25 µM
IC50 (MCF7 [1]): 4.19 µM
IC50 (184B5): 4.96 µM

COc1ccc2nc3cc(Cl)ccc3c(NCCCN3C(=O)CCSC3c3ccc(F)cc3F)c2c1 (configuration not stated)
IC50 (MDA-MB-468): 3.79 µM
IC50 (MDA-MB-231): 4.54 µM
IC50 (MCF7 [1]): 3.39 µM
IC50 (184B5): 5.08 µM

COc1ccc2nc3cc(Cl)ccc3c(NCCCN3C(=O)CCSC3c3ccccc3F)c2c1 (configuration not stated)
IC50 (MDA-MB-468): 2.68 µM
IC50 (MDA-MB-231): 4.11 µM
IC50 (MCF7 [1]): 2.29 µM
IC50 (184B5): 35.6 µM

COc1ccc2nc3cc(Cl)ccc3c(NCCCN3C(=O)CCSC3c3c(F)cccc3Cl)c2c1 (configuration not stated)
IC50 (MDA-MB-468): 5.19 µM
IC50 (MDA-MB-231): 3.44 µM
IC50 (MCF7 [1]): 4.31 µM
IC50 (184B5): 3.1 µM

COc1ccc2nc3cc(Cl)ccc3c(NCCCN3C(=O)CCSC3c3ccc(Cl)cc3Cl)c2c1 (configuration not stated)
IC50 (MDA-MB-468): 3.72 µM
IC50 (MDA-MB-231): 3.07 µM
IC50 (MCF7 [1]): 1.85 µM
IC50 (184B5): 4.28 µM

COc1ccc2nc3cc(Cl)ccc3c(NCCCN3C(=O)CCSC3C3CCCCC3)c2c1 (configuration not stated)
IC50 (MDA-MB-468): 5.25 µM
IC50 (MDA-MB-231): 5.85 µM
IC50 (MCF7 [1]): 5.05 µM
IC50 (184B5): 7.71 µM

COc1ccc2nc3cc(Cl)ccc3c(NCCCN3C(=O)CCSC3c3ccccc3Cl)c2c1 (configuration not stated)
IC50 (MDA-MB-468): 19.9 µM
IC50 (MDA-MB-231): 10.8 µM
IC50 (MCF7 [1]): 15.3 µM
IC50 (184B5): 69.6 µM

COc1ccc2nc3cc(Cl)ccc3c(NCCCN3C(=O)CCSC3c3ccc([N+](=O)[O-])cc3)c2c1 (configuration not stated)
IC50 (MDA-MB-468): 9.41 µM
IC50 (MDA-MB-231): 4.68 µM
IC50 (MCF7 [1]): 7.04 µM
IC50 (184B5): 19.5 µM

COc1ccc2nc3cc(Cl)ccc3c(NCCCN3C(=O)CCSC3c3ccccc3Br)c2c1 (configuration not stated)
IC50 (MDA-MB-468): 38.6 µM
IC50 (MDA-MB-231): 40.1 µM
IC50 (MCF7 [1]): 39.3 µM
IC50 (184B5): 15.6 µM

COc1ccc2nc3cc(Cl)ccc3c(NCCCN3C(=O)CCSC3c3ccccc3)c2c1 (configuration not stated)
IC50 (MDA-MB-468): 4.72 µM
IC50 (MDA-MB-231): 4.07 µM
IC50 (MCF7 [1]): 4.79 µM
IC50 (184B5): 9.32 µM

COc1ccc2nc3cc(Cl)ccc3c(NCCCN3C(=O)CCSC3c3c(Cl)cccc3Cl)c2c1 (configuration not stated)
IC50 (MDA-MB-468): 1.29 µM
IC50 (MDA-MB-231): 7.54 µM
IC50 (MCF7 [1]): 4.41 µM
IC50 (184B5): 3.84 µM
